# Results of several laboratories.
# Compare with care: the assays were run in different laboratories.
Structure (SMILES),organism,assay,system,conditions,quantity,value
O=C(O)CN1C(=O)/C(=C/c2ccc(-c3ccc(N(c4ccccc4)c4ccccc4)cc3)c3ccccc23)NC1=S,Streptococcus pyogenes,"microbial killing, broth dilution",ATCC19615,,MBC,> 1000 µg/mL
O=C(N[C@@H](Cc1ccccc1)C(=O)c1c[nH]nn1)[C@H](Cc1ccccc1)NC(=O)N1CCOCC1,Leishmania infantum,parasite growth,,"intracellular, amastigote",IC50,> 64000 nM
CCOC(=O)C1=C(C)N2NC(c3ccccc3O)N(C(Cc3c[nH]c4ccccc34)C(=O)O)C2=NC1c1ccc(Cl)cc1 (stereo not drawn),Streptococcus pyogenes,microbial growth,ATCC19615,"10 µg/mL, 24 h",inhibition zone,18 mm
O=C(O)CN1C(=O)/C(=C/c2ccc(-c3ccc(N(c4ccccc4)c4ccccc4)cc3)cc2)SC1=S,Streptococcus pyogenes,"microbial killing, broth dilution",ATCC19615,,MBC,500 µg/mL
CC(C(=O)O)N1c2nc(-c3ccc(Cl)cc3)c(C#N)c(=O)n2NC1(C)c1ccccc1O (stereo not drawn),Streptococcus pyogenes,microbial growth,ATCC19615,"10 µg/mL, 24 h",inhibition zone,16 mm
CCCCCCC/C=C/C(=O)N1C(=O)/C(=C(/C)O)C(=O)C1Cc1ccc(OC(C)(C)C)cc1 (stereo not drawn),Stenotrophomonas maltophilia,microbial growth,ATCC13637,,MIC,> 200 µg/mL
COc1cc(OC)c(OC)cc1C=C1Oc2ccccc2C1=O,Streptococcus mutans,microbial growth,UA159,50 µM,inhibition,30%
O=C1NC(=S)N/C1=C\c1ccc(-c2ccc(N(c3ccccc3)c3ccccc3)cc2)c2ccccc12,Streptococcus pyogenes,"microbial killing, broth dilution",ATCC19615,,MBC,> 1000 µg/mL
Cc1ccccc1-c1c(-c2ccccn2)nc2n1CCC2,Leishmania infantum,parasite growth,,"5 days, intracellular, amastigote",EC50,1000 nM
CCCCCCC/C=C/C(=O)N1C(=O)/C(=C(\O)c2ccc(F)cc2)C(=O)C1CC(C)C (stereo not drawn),Stenotrophomonas maltophilia,microbial growth,ATCC13637,,MIC,50 µg/mL
CN(c1ccc(F)cc1)c1c(-c2ccccn2)nc2ccccn12,Leishmania infantum,parasite growth,,"5 days, intracellular, amastigote",EC50,1000 nM
O=C(O)CN1C(=O)/C(=C/c2c3ccccc3c(-c3ccc(N(c4ccccc4)c4ccccc4)cc3)c3ccccc23)SC1=S,Streptococcus pyogenes,"microbial growth, broth dilution",ATCC19615,,MIC,> 1000 µg/mL
COc1ccc2nc(-c3ccccn3)c(Nc3ccc(F)cc3)n2c1,Leishmania infantum,parasite growth,,"intracellular, amastigote",IC50,2160 nM
CC(C(=O)O)N1C2=NC(c3ccc(Cl)cc3)C3=C(OC(C)(C)OC3=O)N2NC1(C)c1ccccc1O (stereo not drawn),Streptococcus pyogenes,microbial growth,ATCC19615,"10 µg/mL, 24 h",inhibition zone,8 mm
Cc1ccc2nc(-c3ccccc3)c(CNc3cccc(C(F)(F)F)c3)n2c1,Leishmania infantum,parasite growth,,"intracellular, amastigote",IC50,32000 nM
CC(=O)C1=C(C)N2NC(C)(c3ccccc3O)N(C(C)C(=O)O)C2=NC1c1ccc(Cl)cc1 (stereo not drawn),Streptococcus pyogenes,microbial growth,ATCC19615,"15 µg/mL, 24 h",inhibition zone,18 mm
Clc1cccc(-c2c(-c3ccccn3)nc3n2CCC3)c1,Leishmania infantum,parasite growth,,"5 days, intracellular, amastigote",EC50,794 nM
CCCCCCC/C=C/C(=O)N1C(=O)/C(=C(/C)O)C(=O)C1Cc1ccc(O)cc1 (stereo not drawn),Stenotrophomonas maltophilia,microbial growth,ATCC13637,,MIC,100 µg/mL
O=C1C(=Cc2cc(O)cc(O)c2)Oc2ccccc21,Streptococcus mutans,microbial growth,UA159,50 µM,inhibition,30%
O=C1NC(=S)N/C1=C\c1c2ccccc2c(-c2ccc(N(c3ccccc3)c3ccccc3)cc2)c2ccccc12,Streptococcus pyogenes,"microbial killing, broth dilution",ATCC19615,,MBC,> 1000 µg/mL
CC1(c2ccccc2O)Nn2c(nc(-c3ccc(Cl)cc3)c(C#N)c2=O)N1C(Cc1c[nH]c2ccccc12)C(=O)O (stereo not drawn),Streptococcus pyogenes,microbial growth,ATCC19615,"15 µg/mL, 24 h",inhibition zone,32 mm
O=C1NC(=S)S/C1=C\c1ccc(-c2ccc(N(c3ccccc3)c3ccccc3)cc2)cc1,Streptococcus mutans,"microbial killing, broth dilution",ATCC25175,,MBC,> 1000 µg/mL
O=C(N[C@@H](Cc1ccccc1)C(=O)c1noc(-c2ccccc2)n1)[C@H](Cc1ccccc1)NC(=O)N1CCOCC1,Leishmania infantum,parasite growth,,"intracellular, amastigote",IC50,> 64000 nM
O=C1NC(=S)S/C1=C\c1c2ccccc2c(-c2ccc(N(c3ccccc3)c3ccccc3)cc2)c2ccccc12,Streptococcus mutans,"microbial killing, broth dilution",ATCC25175,,MBC,> 1000 µg/mL
Fc1ccc(Nc2c(Cn3cccn3)nc3ccccn23)cc1,Leishmania infantum,parasite growth,,"intracellular, amastigote",IC50,> 64000 nM
CC(=O)C1=C(C)N2NC(C)(c3ccccc3O)N(C(Cc3c[nH]c4ccccc34)C(=O)O)C2=NC1c1ccc(Cl)cc1 (stereo not drawn),Streptococcus pyogenes,microbial growth,ATCC19615,"15 µg/mL, 24 h",inhibition zone,32 mm
CS(=O)(=O)c1ccc(-c2c(-c3ccccn3)nc3n2CCC3)cc1,Leishmania infantum,parasite growth,,"intracellular, amastigote",IC50,> 64000 nM
CN[C@H](CC(C)C)C(=O)N[C@H]1C(=O)N[C@@H](CC(N)=O)C(=O)N[C@H]2C(=O)N[C@H]3C(=O)N[C@H](C(=O)N[C@H](C(=O)O)c4cc(O)cc(O)c4-c4cc3ccc4O)[C@H](O)c3ccc(c(Cl)c3)Oc3cc2cc(c3O[C@@H]2O[C@H](CO)[C@@H](O)[C@H](O)[C@H]2O[C@H]2C[C@](C)(N)[C@H](O)[C@H](C)O2)Oc2ccc(cc2Cl)[C@H]1O,Streptococcus pyogenes,microbial killing,,,MBC,> 32 µg/mL
CC(=O)C1=C(C)N2NC(c3ccccc3O)N(C(Cc3c[nH]c4ccccc34)C(=O)O)C2=NC1c1ccc(Cl)cc1 (stereo not drawn),Streptococcus pyogenes,microbial growth,ATCC19615,"10 µg/mL, 24 h",inhibition zone,18 mm
COc1ccc(-c2c(-c3ccccn3)nc3n2CCC3)cc1OC,Leishmania infantum,parasite growth,,"5 days, intracellular, amastigote",EC50,2000 nM
O=C(N[C@@H](Cc1ccccc1)C(=O)c1cn(COCc2ccccc2)nn1)[C@H](Cc1ccccc1)NC(=O)N1CCOCC1,Leishmania infantum,parasite growth,,"intracellular, amastigote",IC50,> 64000 nM
CCOC(=O)C1=C(C)N2NC(C)(c3ccccc3O)N(C(Cc3c[nH]c4ccccc34)C(=O)O)C2=NC1c1ccc(Cl)cc1 (stereo not drawn),Streptococcus pyogenes,microbial growth,ATCC19615,"15 µg/mL, 24 h",inhibition zone,31 mm
O=C(N[C@H](CCc1ccccc1)C(=O)c1cc(Cc2ccccc2)on1)[C@H](Cc1ccccc1)NC(=O)N1CCOCC1,Leishmania infantum,parasite growth,,"intracellular, amastigote",IC50,> 64000 nM
CCCCCCC/C=C/C(=O)N1C(=O)/C(=C(\O)c2ccccc2)C(=O)C1CC(C)C (stereo not drawn),Stenotrophomonas maltophilia,microbial growth,ATCC13637,,MIC,> 200 µg/mL
O=C(O)CN1C(=O)/C(=C/c2c3ccccc3c(-c3ccc(N(c4ccccc4)c4ccccc4)cc3)c3ccccc23)NC1=S,Streptococcus mutans,"microbial growth, broth dilution",ATCC25175,,MIC,> 1000 µg/mL
C[Si](C)(C)c1cc(C(=O)[C@H](Cc2ccccc2)NC(=O)[C@H](Cc2ccccc2)NC(=O)N2CCOCC2)no1 (mixture of isomers),Leishmania infantum,parasite growth,,"intracellular, amastigote",IC50,> 64000 nM
